From paper PMC10370593 (Chemical Science, 2023)
Entries after “also recorded” stand apart in the source; their conditions may differ.

How the values were obtained:
MDA-MB-231 cells [1] = assay: MTT cytotoxicity for IC50 and combination index; assay type: cell-based; conditions: Homo sapiens, MDA-MB-231, 72 h
How it was run: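 MTT viability assay in MDA-MB-231 cells at 72 h. The IC50 of the test compound came from a dose range analysed in CompuSyn. For the combination, five test compound doses (200–450 μM) were paired with a fixed dose of lipopeptide–Notch1 siRNA complex. Combination index was derived by the Chou–Talalay method. Data are mean ± SEM, n = 3.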

CD44 gene = assay: Relative gene expression in Notch1 silenced MDA-MB-231 by real-time PCR; assay type: cell-based, human; conditions: MDA-MB-231, 72 h, RT-PCR; AB36_siRNA MR 50, metformin 200 μM; mean of n = 3
MMP-2 gene = assay: as above; assay type: cell-based, human; conditions: MDA-MB-231, 72 h, RT-PCR; AB36_siRNA MR 50, metformin 200 μM; mean of n = 3
CD24 gene = assay: as above; assay type: cell-based, human; conditions: MDA-MB-231, 72 h, RT-PCR; AB36_siRNA MR 50, metformin 200 μM; mean of n = 3
Erk1 gene = assay: Gene silencing by real-time PCR; assay type: cell-based, human; conditions: mean ± SEM of three
Erk2 gene = assay: Gene silencing by real-time PCR; assay type: cell-based, human; conditions: 72 h, MDA-MB-231, MR50, RT-PCR, mean ± SEM of three
Notch1 gene = assay: Gene silencing by real-time PCR; assay type: cell-based, human; conditions: 72 h, MDA-MB-231, MR50 (1.25 μM lipopeptide, 25 nM Notch1 siRNA), RT-PCR, mean ± SEM of three
MDA-MB-231 cells [2] = assay: Uptake studies by ApoTome microscopy; assay type: cell-based, human; conditions: MR 50, 6 h incubation at 37 °C
MDA-MB-231 cells [3] = assay: Cellular uptake by flow cytometry; assay type: cell-based, human; conditions: DY-547 labelled siRNA, MR 50, 1 h incubation
How it was run: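 MDA-MB-231 cells were incubated 1 h with complexes of FAM-labelled lipopeptide (1.25 μM) and DY-547-labelled siRNA (25 nM), MR 50. Complexes were pre-formed by mixing and resting 30 min at room temperature. Uptake was read by flow cytometry in the FITC and PE channels, with single-label complexes used for compensation. Samples were run in duplicate; values are mean ± SEM of two replicates.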

HUVEC = assay: Cellular uptake by flow cytometry; assay type: cell-based, human; conditions: DY-547 labelled siRNA, MR 50, 1 h incubation, hard to transfect primary cells, two replicates
Notch1 protein = assay: Immunostaining of Notch1 protein; assay type: cell-based, human; conditions: MDA-MB-231, 72 h, MR50, TRITC signal versus untreated vehicle
How it was run: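 MDA-MB-231 cells were seeded at 14000 per well on etched coverslips and left overnight. They were then transfected with unlabelled lipopeptide (1.25 μM) complexed to Notch1-silencing siRNA (25 nM), MR 50, for 72 h. Untreated cells served as vehicle. Notch1 was detected by immunofluorescence.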

trypsin = assay: Protease stability of lipopeptides; assay type: in vitro ADME; conditions: 0.1 μg trypsin, protocol of ref. 14
[4] = 48 h, MDA-MB-231, MR50 (1.25 μM lipopeptide, 25 nM Erk1/2 siRNA), RT-PCR

`CN(C)C(=N)N=C(N)N` [metformin] was tested, and the IC50 (MDA-MB-231 cells [1]) was 374 µM, the “relative expression of the CD44 gene” value (CD44 gene) was “did not show any changes” and the “relative expression of the MMP-2 gene” value (MMP-2 gene) was “did not show any changes”. The “relative expression of the CD24 gene” value (CD24 gene) was “did not show any changes”.

In the case of “FAM-^γAbu-Arg- Lys-N^ε(stearyl)-Arg-Sar-Arg-Gpn-Arg- Lys-N^ε(stearyl)-Arg-Sar-Arg-NH2 [AB32]”, the “Knockdown percentage, Erk1” value (Erk1 gene; [4]) is reported as 51.6 ± 7.4%, the “Knockdown percentage, Erk1” value (Erk1 gene; 72 h, MDA-MB-231, MR50, RT-PCR) is reported as 70.6 ± 2.3% and the “Knockdown percentage, Erk2” value (Erk2 gene) is reported as 60.3 ± 3.2%. The “Knockdown percentage, Notch1” value (Notch1 gene) was 73.1 ± 2.8%.

For “FAM-γAbu-Arg- C^α-Octylgly -Arg-Sar-Arg-Gly-Arg- Lys-N^ε(D-alpha-Tocopherol succinyl)-Arg-Sar-Arg-NH2 [AB18]”, the “Knockdown percentage, Erk1” value (Erk1 gene; [4]) was 62.6 ± 12.5%, the “Knockdown percentage, Erk1” value (Erk1 gene; 72 h, MDA-MB-231, MR50, RT-PCR) was 89.1 ± 6.3% and the “cytosolic distribution of siRNA compared with HiPerFect” value (MDA-MB-231 cells [2]) was “higher levels of cytosolic distribution of siRNA”. For the same compound, the “Knockdown percentage, Erk2” value (Erk2 gene) was 85.9 ± 16.7%, the “siRNA internalization (ranking among designed lipopeptides)” value (MDA-MB-231 cells [3]) was “highest siRNA internalization; also recorded: highest level of siRNA” and the “siRNA internalization relative to HiPerFect_siRNA” value (MDA-MB-231 cells [3]; two replicates) was 1.79 times. For the same compound, the “Knockdown percentage, Notch1” value (Notch1 gene) was 90.8 ± 3.06%.

With “FAM-γAbu-Arg- Lys-N^ε(1-Pyrenebutyryl)-Arg-Sar-Arg-Gly-Arg- Lys-N^ε(1-Pyrenebutyryl)-Arg-Sar-Arg-NH2 [AB17]” the “Knockdown percentage, Erk1” value (Erk1 gene; [4]) was 67.9 ± 7.6%, the “Knockdown percentage, Erk1” value (Erk1 gene; 72 h, MDA-MB-231, MR50, RT-PCR) was 85.9 ± 8.8% and the “Knockdown percentage, Erk2” value (Erk2 gene) was 75.8 ± 5.1%. The “Knockdown percentage, Notch1” value (Notch1 gene) was 82.5 ± 5.6%.

“FAM-γAbu-Arg-C^α-Octylgly-Arg-Sar-Arg-Gly-Arg-Lys-N^ε(1-Adamantyl)-Arg-Sar-Arg-NH2 [AB29]” was tested, and the “Knockdown percentage, Erk1” value (Erk1 gene; [4]) was 52.6 ± 10.2%, the “Knockdown percentage, Erk1” value (Erk1 gene; 72 h, MDA-MB-231, MR50, RT-PCR) was 58.8 ± 10.9% and the “Knockdown percentage, Erk2” value (Erk2 gene) was 59.8 ± 7.2%. For the same compound, the “siRNA internalization (ranking among designed lipopeptides)” value (MDA-MB-231 cells [3]) was “much lower efficiency; also recorded: lowest amount of siRNA” and the “Knockdown percentage, Notch1” value (Notch1 gene) was 50.5 ± 7.7%.

“PEG9-Arg- C^α-Octylgly -Arg-Sar-Arg-Gly-Arg-Lys- N^ε(D-alpha-Tocopherol succinyl)-Arg-Sar-Arg-NH2 [AB36]” was tested, and the “cellular internalization of siRNA relative to HiPerFect” value (HUVEC) was 1.53 times, the “Notch1 protein expression by immunofluorescence” value (Notch1 protein) was “significantly lowered” and the “time at which degradation by trypsin starts” value (trypsin) was 1 to 3 h. For the same compound, the “time at which lipopeptide is completely degraded by trypsin” value (trypsin) was 6 h.

In the case of “c[-Arg-^DHis-Arg-^DHis-Arg-Lys{Lys(linoleyl)2}-Arg-^DHis-Arg-^DHis-Arg-Glu-]-Lys(FAM)-NH2 (head to tail) [Peptide 6, reference compound]”, the “Knockdown percentage, Erk1” value (Erk1 gene; [4]) is reported as 31.2 ± 2.2%, the “Knockdown percentage, Erk1” value (Erk1 gene; 72 h, MDA-MB-231, MR50, RT-PCR) is reported as 78.1 ± 2.0% and the “Knockdown percentage, Erk2” value (Erk2 gene) is reported as 71.6 ± 9.4%. For the same compound, the “Knockdown percentage, Notch1” value (Notch1 gene) was 80.9 ± 1.6%.
